BindingDB's records for doi:10.1016/j.bmcl.2004.04.085 (Merck Sharp & Dohme Research Laboratories, 2004)

Tests used:
[1] = target: T1, Gamma-aminobutyric acid receptor subunit alpha-3/beta-3/gamma-2 (Homo sapiens, UniProt P34903+P18507+P28472); experiment: In vitro binding affinity against Gamma-aminobutyric acid A receptor, alpha 3 expressed in L(tk) cells by displacement of [3H]Ro-151788
T1 sequence (P34903 whole entry): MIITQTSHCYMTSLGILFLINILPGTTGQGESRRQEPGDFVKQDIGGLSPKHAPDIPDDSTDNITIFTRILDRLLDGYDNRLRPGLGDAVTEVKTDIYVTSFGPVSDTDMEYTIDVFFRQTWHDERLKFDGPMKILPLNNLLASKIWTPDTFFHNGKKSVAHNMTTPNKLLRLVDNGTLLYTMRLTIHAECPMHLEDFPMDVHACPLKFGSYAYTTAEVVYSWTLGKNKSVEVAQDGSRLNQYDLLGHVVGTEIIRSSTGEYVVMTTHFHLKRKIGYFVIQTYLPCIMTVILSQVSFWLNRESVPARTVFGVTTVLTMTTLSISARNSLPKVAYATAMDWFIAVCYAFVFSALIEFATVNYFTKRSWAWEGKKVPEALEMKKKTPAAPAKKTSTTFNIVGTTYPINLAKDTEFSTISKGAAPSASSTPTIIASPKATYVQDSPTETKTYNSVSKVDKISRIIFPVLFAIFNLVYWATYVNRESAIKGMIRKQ
T1 sequence (P18507 whole entry): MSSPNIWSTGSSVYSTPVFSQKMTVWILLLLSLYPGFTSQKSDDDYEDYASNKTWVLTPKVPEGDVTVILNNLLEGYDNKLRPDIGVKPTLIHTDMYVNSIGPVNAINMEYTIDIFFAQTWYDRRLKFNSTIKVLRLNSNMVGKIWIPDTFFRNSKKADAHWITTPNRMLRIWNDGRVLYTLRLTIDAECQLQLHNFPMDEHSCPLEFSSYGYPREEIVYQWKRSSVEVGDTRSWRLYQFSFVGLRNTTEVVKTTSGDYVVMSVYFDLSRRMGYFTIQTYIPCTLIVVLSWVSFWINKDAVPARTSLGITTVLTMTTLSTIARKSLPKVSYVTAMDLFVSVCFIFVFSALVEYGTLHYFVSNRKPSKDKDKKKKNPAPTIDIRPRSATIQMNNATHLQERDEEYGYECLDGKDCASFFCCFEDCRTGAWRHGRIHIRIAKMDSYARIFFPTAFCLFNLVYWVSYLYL
T1 sequence (P28472 whole entry): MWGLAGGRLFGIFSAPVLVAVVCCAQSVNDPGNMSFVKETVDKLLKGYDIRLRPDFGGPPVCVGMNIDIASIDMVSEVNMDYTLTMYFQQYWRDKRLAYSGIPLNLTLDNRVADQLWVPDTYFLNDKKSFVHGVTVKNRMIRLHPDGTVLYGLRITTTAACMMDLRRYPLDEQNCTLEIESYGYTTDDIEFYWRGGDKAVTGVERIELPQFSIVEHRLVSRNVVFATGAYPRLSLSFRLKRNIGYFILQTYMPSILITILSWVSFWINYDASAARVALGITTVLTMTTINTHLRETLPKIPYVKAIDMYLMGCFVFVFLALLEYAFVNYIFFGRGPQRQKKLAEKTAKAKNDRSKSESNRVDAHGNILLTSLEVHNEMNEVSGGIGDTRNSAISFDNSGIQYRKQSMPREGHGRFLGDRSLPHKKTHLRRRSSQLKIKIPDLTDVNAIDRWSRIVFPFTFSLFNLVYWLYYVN
Method in brief: (§1)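 Binding to cloned human α1β3γ2, α2β3γ2 or α3β3γ2 receptors stably expressed in L(tk-) cells, measured as displacement of [3H]Ro15-1788; means ± SEM, n = 3-7.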

[2] = target: T1, Gamma-aminobutyric acid receptor subunit alpha-3/beta-3/gamma-2; experiment: In vitro displacement of [3H]Ro-151788 from human GABA-A receptor alpha-3-beta-3-gamma-2 subunits expressed in L(tk-) cells; method in brief: as §1
[3] = target: T2, Gamma-aminobutyric acid receptor subunit alpha-1/beta-3/gamma-2 (Homo sapiens, UniProt P14867+P18507+P28472); experiment: In vitro binding affinity against gamma-aminobutyric acid A receptor, alpha 1 expressed in L(tk) cells by displacement of [3H]Ro-151788; method in brief: as §1
T2 sequence (P14867 whole entry): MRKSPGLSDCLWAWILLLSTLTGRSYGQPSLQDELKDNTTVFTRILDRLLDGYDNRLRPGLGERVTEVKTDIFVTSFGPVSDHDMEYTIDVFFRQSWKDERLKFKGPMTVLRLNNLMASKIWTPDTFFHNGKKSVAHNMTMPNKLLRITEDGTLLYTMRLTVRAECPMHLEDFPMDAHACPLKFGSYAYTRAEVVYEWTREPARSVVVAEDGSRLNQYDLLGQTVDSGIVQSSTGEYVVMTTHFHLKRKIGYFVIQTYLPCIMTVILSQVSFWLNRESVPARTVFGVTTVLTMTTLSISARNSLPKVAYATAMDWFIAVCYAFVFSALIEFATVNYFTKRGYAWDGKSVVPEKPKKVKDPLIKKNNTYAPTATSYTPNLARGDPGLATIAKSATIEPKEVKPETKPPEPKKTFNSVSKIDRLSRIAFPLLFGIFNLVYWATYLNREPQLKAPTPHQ
T2 sequence (P18507 whole entry): T1 sequence (P18507 whole entry)
T2 sequence (P28472 whole entry): T1 sequence (P28472 whole entry)

SMILES | Ki [1] [nM] | Ki [2] [nM] | Ki [3] [nM]
O=c1c2c([nH]n1-c1ccc(Cl)cc1)C1CN(CC3CC3)CCC1N=C2 (stereo not drawn) [2-(4-Chloro-phenyl)-8-cyclopropylmethyl-2,5,5a,6,7,8,9,9a-octahydro-pyrazolo[4,3-c][1,6]naphthyridin-3-one] | 7.5 | – | –
O=c1c2c([nH]n1-c1ccc(Cl)cc1)C1CCCC1N=C2 (stereo not drawn) [2-(4-Chloro-phenyl)-2,5a,6,7,8,8a-hexahydro-5H-cyclopenta[b]pyrazolo[3,4-d]pyridin-3-one] | 1.1 | – | –
O=c1c2c([nH]n1-c1ccc(Cl)cc1)C1CCCCCC1N=C2 (stereo not drawn) [2-(4-Chloro-phenyl)-2,5a,6,7,8,9,10,10a-octahydro-5H-1,2,5-triaza-cyclohepta[e]inden-3-one] | – | – | 1.1

Now from value to molecule:

Ki [1] [nM] | Ki [2] [nM] | Ki [3] [nM] | SMILES
– | 2.2 | 1.1 | O=c1c2cnc3c(c2[nH]n1-c1ccc(OC2CC2)cc1)CCCC3 [2-(4-Cyclopropoxy-phenyl)-2,5,6,7,8,9-hexahydro-pyrazolo[4,3-c]quinolin-3-one]
– | – | 7.3 | O=c1c2cnc3c(c2[nH]n1-c1ccc(OC(F)(F)F)cc1)CCCC3 [2-(4-Trifluoromethoxy-phenyl)-2,5,6,7,8,9-hexahydro-pyrazolo[4,3-c]quinolin-3-one]
2.3 | – | 1 | O=c1c2cnc3c(c2[nH]n1-c1ccc(OC(F)F)cc1)CCCC3 [2-(4-Difluoromethoxy-phenyl)-2,5,6,7,8,9-hexahydro-pyrazolo[4,3-c]quinolin-3-one]
